From ChEMBL document CHEMBL1133614, “Novel radiotracers for imaging the serotonin transporter by positron emission tomography: synthesis, radiosynthesis, and in vitro and ex vivo evaluation of (11)C-labeled 2-(phenylthio)araalkylamines” (J Med Chem, 2000)

Tests used:
[1] = Half-life of washout rate of radioactivity from the cerebellum.; format: ADME, tissue-based
How it was run: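 Rats received the 11C tracer by tail vein (3-30 MBq, 350-450 ng, buffered saline), 3 per time point. Cerebellar radioactivity (%ID/g) was followed over time after injection, and the half-life of its washout was derived from that time course.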

[2] = Log P at pH 7.4; format: physicochemical; details: buffer, read-out: logD
How it was run: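 Partition of the radiolabelled compound between 1-octanol and 0.02 M phosphate buffer at pH 7.4.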

Rattus norvegicus [3] = organism: Rattus norvegicus; assay: Biodistribution of radioactivity in rat thalamus upon Tail-Vein injection of [11C]-labeled compound after 15 min; format: ADME, organism-based; details: in vivo, iv, 0.25 h
Rattus norvegicus [4] = organism: Rattus norvegicus; assay: Biodistribution of radioactivity in rat thalamus upon Tail-Vein injection of [11C]-labeled compound after 30 min; format: ADME, organism-based; details: in vivo, iv, 0.5 h
Rattus norvegicus [5] = organism: Rattus norvegicus; assay: Biodistribution of radioactivity in rat blood upon Tail-Vein injection of [11C]-labeled compound after 15 min; format: ADME, organism-based; details: in vivo, iv, 0.25 h
Rattus norvegicus [6] = organism: Rattus norvegicus; assay: Biodistribution of radioactivity in rat blood upon Tail-Vein injection of [11C]-labeled compound after 30 min upon; format: ADME, organism-based; details: in vivo, iv, 0.5 h
Rattus norvegicus [7] = organism: Rattus norvegicus; assay: Biodistribution of radioactivity in rat blood upon Tail-Vein injection of [11C]-labeled compound after 5 min; format: ADME, organism-based; details: in vivo, iv
Rattus norvegicus [8] = organism: Rattus norvegicus; assay: Biodistribution of radioactivity in rat blood upon Tail-Vein injection of [11C]-labeled compound after 60 min; format: ADME, organism-based; details: in vivo, iv, 1 h
Rattus norvegicus [9] = organism: Rattus norvegicus; assay: Biodistribution of radioactivity in rat cerebellum upon Tail-Vein injection of [11C]-labeled compound after 15 min; format: ADME, organism-based; details: in vivo, iv, 0.25 h
Rattus norvegicus [10] = organism: Rattus norvegicus; assay: Biodistribution of radioactivity in rat cerebellum upon Tail-Vein injection of [11C]-labeled compound after 30 min; format: ADME, organism-based; details: in vivo, iv, 0.5 h
Rattus norvegicus [11] = organism: Rattus norvegicus; assay: Biodistribution of radioactivity in rat cerebellum upon Tail-Vein injection of [11C]-labeled compound after 5 min; format: ADME, organism-based; details: in vivo, iv
Rattus norvegicus [12] = organism: Rattus norvegicus; assay: Biodistribution of radioactivity in rat cerebellum upon Tail-Vein injection of [11C]-labeled compound after 60 min; format: ADME, organism-based; details: in vivo, iv, 1 h
Rattus norvegicus [13] = organism: Rattus norvegicus; assay: Biodistribution of radioactivity in rat cortex upon Tail-Vein injection of [11C]-labeled compound after 15 min; format: ADME, organism-based; details: in vivo, iv, 0.25 h
Rattus norvegicus [14] = organism: Rattus norvegicus; assay: Biodistribution of radioactivity in rat cortex upon Tail-Vein injection of [11C]-labeled compound after 30 min; format: ADME, organism-based; details: in vivo, iv, 0.5 h
Rattus norvegicus [15] = organism: Rattus norvegicus; assay: Biodistribution of radioactivity in rat thalamus upon Tail-Vein injection of [11C]-labeled compound after 5 min; format: ADME, organism-based; details: in vivo, iv
Rattus norvegicus [16] = organism: Rattus norvegicus; assay: Biodistribution of radioactivity in rat cortex upon Tail-Vein injection of [11C]-labeled compound after 5 min; format: ADME, organism-based; details: in vivo, iv
Rattus norvegicus [17] = organism: Rattus norvegicus; assay: Biodistribution of radioactivity in rat cortex upon Tail-Vein injection of [11C]-labeled compound after 60 min; format: ADME, organism-based; details: in vivo, iv, 1 h
Rattus norvegicus [18] = organism: Rattus norvegicus; assay: Biodistribution of radioactivity in rat hippocampus upon Tail-Vein injection of [11C]-labeled compound after 15 min; format: ADME, organism-based; details: in vivo, iv, 0.25 h
Rattus norvegicus [19] = organism: Rattus norvegicus; assay: Biodistribution of radioactivity in rat hippocampus upon Tail-Vein injection of [11C]-labeled compound after 30 min; format: ADME, organism-based; details: in vivo, iv, 0.5 h
Rattus norvegicus [20] = organism: Rattus norvegicus; assay: Biodistribution of radioactivity in rat hippocampus upon Tail-Vein injection of [11C]-labeled compound after 5 min; format: ADME, organism-based; details: in vivo, iv
Rattus norvegicus [21] = organism: Rattus norvegicus; assay: Biodistribution of radioactivity in rat hippocampus upon Tail-Vein injection of [11C]-labeled compound after 60 min; format: ADME, organism-based; details: in vivo, iv, 1 h
Rattus norvegicus [22] = organism: Rattus norvegicus; assay: Biodistribution of radioactivity in rat hypothalamus upon Tail-Vein injection of [11C]-labeled compound after 15 min; format: ADME, organism-based; details: in vivo, iv, 0.25 h
Rattus norvegicus [23] = organism: Rattus norvegicus; assay: Biodistribution of radioactivity in rat hypothalamus upon Tail-Vein injection of [11C]-labeled compound after 30 min; format: ADME, organism-based; details: in vivo, iv, 0.5 h
Rattus norvegicus [24] = organism: Rattus norvegicus; assay: Biodistribution of radioactivity in rat hypothalamus upon Tail-Vein injection of [11C]-labeled compound after 5 min; format: ADME, organism-based; details: in vivo, iv
Rattus norvegicus [25] = organism: Rattus norvegicus; assay: Biodistribution of radioactivity in rat hypothalamus upon Tail-Vein injection of [11C]-labeled compound after 60 min; format: ADME, organism-based; details: in vivo, iv, 1 h
Rattus norvegicus [26] = organism: Rattus norvegicus; assay: Biodistribution of radioactivity in rat striatum upon Tail-Vein injection of [11C]-labeled compound after 15 min; format: ADME, organism-based; details: in vivo, iv, 0.25 h
Rattus norvegicus [27] = organism: Rattus norvegicus; assay: Biodistribution of radioactivity in rat striatum upon Tail-Vein injection of [11C]-labeled compound after 30 min; format: ADME, organism-based; details: in vivo, iv, 0.5 h
Rattus norvegicus [28] = organism: Rattus norvegicus; assay: Biodistribution of radioactivity in rat striatum upon Tail-Vein injection of [11C]-labeled compound after 5 min; format: ADME, organism-based; details: in vivo, iv
Rattus norvegicus [29] = organism: Rattus norvegicus; assay: Biodistribution of radioactivity in rat striatum upon Tail-Vein injection of [11C]-labeled compound after 60 min; format: ADME, organism-based; details: in vivo, iv, 1 h
[30] = target: Sodium-dependent noradrenaline transporter (Homo sapiens, UniProt P23975); assay: In vitro binding affinity on cloned Norepinephrine transporter
Chain of Sodium-dependent noradrenaline transporter (P23975 whole entry): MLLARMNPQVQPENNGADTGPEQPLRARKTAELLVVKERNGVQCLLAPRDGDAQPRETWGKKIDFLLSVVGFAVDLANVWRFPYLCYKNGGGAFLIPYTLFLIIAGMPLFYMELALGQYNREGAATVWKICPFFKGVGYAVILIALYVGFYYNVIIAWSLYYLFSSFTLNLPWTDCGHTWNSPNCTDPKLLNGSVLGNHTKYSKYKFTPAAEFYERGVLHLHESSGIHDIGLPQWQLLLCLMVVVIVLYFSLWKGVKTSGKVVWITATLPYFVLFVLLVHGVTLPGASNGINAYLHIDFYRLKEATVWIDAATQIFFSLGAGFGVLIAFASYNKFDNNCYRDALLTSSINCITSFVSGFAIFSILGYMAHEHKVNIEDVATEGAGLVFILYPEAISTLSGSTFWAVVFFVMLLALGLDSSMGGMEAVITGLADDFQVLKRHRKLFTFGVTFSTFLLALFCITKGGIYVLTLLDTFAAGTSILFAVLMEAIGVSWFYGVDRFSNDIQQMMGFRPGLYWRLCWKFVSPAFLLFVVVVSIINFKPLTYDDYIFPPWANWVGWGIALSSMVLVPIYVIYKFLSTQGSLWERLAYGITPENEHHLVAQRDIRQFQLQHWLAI
How it was run: (§1)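 Competition binding in triplicate on membranes from cloned human transporters. Buffer 50 mM Tris-Cl pH 7.4 with 150 mM NaCl/5 mM KCl (SERT, NET) or 100 mM NaCl (DAT). Incubated 40 min at 37 °C, then filtered on PEI-soaked GF/B filters. Nonspecific binding set with duloxetine 1 µM (SERT), desipramine 10 µM (NET) or nomifensine 10 µM (DAT). IC50 from nonlinear fit; Ki by Cheng-Prusoff.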

[31] = target: Sodium-dependent serotonin transporter (Homo sapiens, UniProt P31645); assay: In vitro binding affinity on cloned Serotonin transporter
Chain of Sodium-dependent serotonin transporter (P31645 whole entry): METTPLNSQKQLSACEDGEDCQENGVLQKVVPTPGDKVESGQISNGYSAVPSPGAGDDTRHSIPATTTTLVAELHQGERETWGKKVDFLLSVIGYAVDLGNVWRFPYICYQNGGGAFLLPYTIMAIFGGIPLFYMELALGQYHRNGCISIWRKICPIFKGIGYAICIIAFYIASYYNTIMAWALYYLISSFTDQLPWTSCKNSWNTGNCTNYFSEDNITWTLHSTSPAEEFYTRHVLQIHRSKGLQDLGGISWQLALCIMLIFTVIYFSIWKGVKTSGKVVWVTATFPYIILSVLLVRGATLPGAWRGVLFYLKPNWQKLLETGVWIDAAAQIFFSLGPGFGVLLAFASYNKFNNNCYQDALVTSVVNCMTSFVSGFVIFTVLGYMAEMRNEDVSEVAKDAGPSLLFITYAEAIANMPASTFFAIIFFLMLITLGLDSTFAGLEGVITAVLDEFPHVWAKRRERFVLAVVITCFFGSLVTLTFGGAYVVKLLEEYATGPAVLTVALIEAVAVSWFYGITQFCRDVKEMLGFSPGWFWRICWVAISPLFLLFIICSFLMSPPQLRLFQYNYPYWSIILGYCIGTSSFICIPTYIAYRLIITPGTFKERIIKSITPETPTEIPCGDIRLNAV
How it was run: as §1, with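 “transporters. Radioligands: SERT [3H]paroxetine 0.2 nM with 10.3 µg protein, NET [3H]nisoxetine 1.0 nM with 16.9 µg, DAT [3H]WIN 35,428 1.0 nM with 6.2 µg.” for “transporters.”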

Rattus norvegicus [32] = organism: Rattus norvegicus; assay: Biodistribution of radioactivity in rat thalamus upon Tail-Vein injection of [11C]-labeled compound after 60 min; format: ADME, organism-based; details: in vivo, iv, 1 h
[33] = target: Sodium-dependent dopamine transporter (Homo sapiens, UniProt Q01959); assay: In vitro binding affinity on cloned Dopamine transporter
Chain of Sodium-dependent dopamine transporter (Q01959 whole entry): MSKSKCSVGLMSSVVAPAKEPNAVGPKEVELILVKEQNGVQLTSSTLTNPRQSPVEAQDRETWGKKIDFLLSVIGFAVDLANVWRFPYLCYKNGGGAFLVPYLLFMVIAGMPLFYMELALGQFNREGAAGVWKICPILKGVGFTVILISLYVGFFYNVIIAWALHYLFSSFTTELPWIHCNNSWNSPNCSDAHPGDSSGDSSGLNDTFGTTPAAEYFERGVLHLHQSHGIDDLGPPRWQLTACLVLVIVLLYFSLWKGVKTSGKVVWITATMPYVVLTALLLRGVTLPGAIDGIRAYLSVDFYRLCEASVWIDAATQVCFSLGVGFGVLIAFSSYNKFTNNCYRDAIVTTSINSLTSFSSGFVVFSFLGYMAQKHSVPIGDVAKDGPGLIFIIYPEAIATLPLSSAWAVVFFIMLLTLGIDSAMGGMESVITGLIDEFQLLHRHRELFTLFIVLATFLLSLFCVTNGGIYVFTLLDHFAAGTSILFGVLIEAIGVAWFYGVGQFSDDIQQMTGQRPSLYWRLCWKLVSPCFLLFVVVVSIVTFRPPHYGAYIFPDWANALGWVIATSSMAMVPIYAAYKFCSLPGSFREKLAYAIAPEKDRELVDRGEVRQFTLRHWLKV
How it was run: as §1, with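 “transporters. Radioligands: SERT [3H]paroxetine 0.2 nM with 10.3 µg protein, NET [3H]nisoxetine 1.0 nM with 16.9 µg, DAT [3H]WIN 35,428 1.0 nM with 6.2 µg.” for “transporters.”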

Rattus norvegicus [34] = organism: Rattus norvegicus; assay: Biodistribution of radioactivity in rat thalamus upon Tail-Vein injection of [11C]-labeled compound after 45 min; format: ADME, organism-based; details: in vivo, iv, 0.75 h
Rattus norvegicus [35] = organism: Rattus norvegicus; assay: Biodistribution of radioactivity in rat blood upon Tail-Vein injection of [11C]-labeled compound after 30 min; format: ADME, organism-based; details: in vivo, iv, 0.5 h
Rattus norvegicus [36] = organism: Rattus norvegicus; assay: Biodistribution of radioactivity in rat blood upon Tail-Vein injection of [11C]-labeled compound after 45 min; format: ADME, organism-based; details: in vivo, iv, 0.75 h
Rattus norvegicus [37] = organism: Rattus norvegicus; assay: Biodistribution of radioactivity in rat cerebellum upon Tail-Vein injection of [11C]-labeled compound after 45 min; format: ADME, organism-based; details: in vivo, iv, 0.75 h
Rattus norvegicus [38] = organism: Rattus norvegicus; assay: Biodistribution of radioactivity in rat cortex upon Tail-Vein injection of [11C]-labeled compound after 45 min; format: ADME, organism-based; details: in vivo, iv, 0.75 h
Rattus norvegicus [39] = organism: Rattus norvegicus; assay: Biodistribution of radioactivity in rat hippocampus upon Tail-Vein injection of [11C]-labeled compound after 45 min; format: ADME, organism-based; details: in vivo, iv, 0.75 h
Rattus norvegicus [40] = organism: Rattus norvegicus; assay: Biodistribution of radioactivity in rat hypothalamus upon Tail-Vein injection of [11C]-labeled compound after 45 min; format: ADME, organism-based; details: in vivo, iv, 0.75 h
Rattus norvegicus [41] = organism: Rattus norvegicus; assay: Biodistribution of radioactivity in rat striatum upon Tail-Vein injection of [11C]-labeled compound after 45 min; format: ADME, organism-based; details: in vivo, iv, 0.75 h

T1/2 [1] | logD [2] | ID/g (Rattus norvegicus [3]) | ID/g (Rattus norvegicus [4]) | ID/g (Rattus norvegicus [5]) | ID/g (Rattus norvegicus [7]) | ID/g (Rattus norvegicus [8]) | ID/g (Rattus norvegicus [9]) | ID/g (Rattus norvegicus [10]) | ID/g (Rattus norvegicus [11]) | ID/g (Rattus norvegicus [12]) | ID/g (Rattus norvegicus [13]) | ID/g (Rattus norvegicus [14]) | ID/g (Rattus norvegicus [15]) | ID/g (Rattus norvegicus [16]) | ID/g (Rattus norvegicus [17]) | ID/g (Rattus norvegicus [18]) | ID/g (Rattus norvegicus [19]) | ID/g (Rattus norvegicus [20]) | ID/g (Rattus norvegicus [21]) | SMILES | also measured
32.3 min | 3.77 | 1.06% | 1.07% | 0.21% | 0.35% | 0.12% | 0.7% | 0.47% | 0.92% | 0.28% | 1.06% | 0.98% | 1.07% | 1.09% | 0.69% | 0.91% | 0.88% | 0.92% | 0.75% | CN(C)Cc1ccccc1Sc1ccc(C(F)(F)F)cc1N | ID/g (Rattus norvegicus [6]): 0.21%; ID/g (Rattus norvegicus [22]): 1.17%; ID/g (Rattus norvegicus [23]): 1.23%; ID/g (Rattus norvegicus [24]): 1.02%; ID/g (Rattus norvegicus [25]): 0.99%; ID/g (Rattus norvegicus [26]): 1.02%; ID/g (Rattus norvegicus [27]): 0.99%; ID/g (Rattus norvegicus [28]): 1.05%; ID/g (Rattus norvegicus [29]): 0.72%; Ki [30]: 1.2 µM; Ki [31]: 0.00033 µM; ID/g (Rattus norvegicus [32]): 0.89%; Ki [33]: 2.04 µM
18.8 min | 2.83 | 1.13% | 0.83% | 0.17% | 0.3% | 0.07% | 0.52% | 0.27% | 0.8% | 0.1% | 1.11% | 0.7% | 1.12% | 1.37% | 0.36% | 0.98% | 0.74% | 1.09% | 0.38% | COc1ccc(Sc2ccccc2CN(C)C)c(N)c1 | ID/g (Rattus norvegicus [34]): 0.71%; ID/g (Rattus norvegicus [35]): 0.13%; ID/g (Rattus norvegicus [36]): 0.1%; ID/g (Rattus norvegicus [37]): 0.2%; ID/g (Rattus norvegicus [38]): 0.54%; ID/g (Rattus norvegicus [39]): 0.56%; ID/g (Rattus norvegicus [22]): 1.31%; ID/g (Rattus norvegicus [23]): 1.08%; ID/g (Rattus norvegicus [40]): 0.89%; ID/g (Rattus norvegicus [24]): 1.22%; ID/g (Rattus norvegicus [25]): 0.63%; ID/g (Rattus norvegicus [26]): 1.07%; ID/g (Rattus norvegicus [27]): 0.76%; ID/g (Rattus norvegicus [41]): 0.58%; ID/g (Rattus norvegicus [28]): 1.19%; ID/g (Rattus norvegicus [29]): 0.38%; Ki [30]: 1.99 µM; Ki [31]: 0.00189 µM; ID/g (Rattus norvegicus [32]): 0.48%; Ki [33]: 2.65 µM
